For data set [1], the target named is T1, Taste receptor type 2 member 8 (Homo sapiens, UniProt Q9NYW2).
T1 sequence (Q9NYW2 whole entry): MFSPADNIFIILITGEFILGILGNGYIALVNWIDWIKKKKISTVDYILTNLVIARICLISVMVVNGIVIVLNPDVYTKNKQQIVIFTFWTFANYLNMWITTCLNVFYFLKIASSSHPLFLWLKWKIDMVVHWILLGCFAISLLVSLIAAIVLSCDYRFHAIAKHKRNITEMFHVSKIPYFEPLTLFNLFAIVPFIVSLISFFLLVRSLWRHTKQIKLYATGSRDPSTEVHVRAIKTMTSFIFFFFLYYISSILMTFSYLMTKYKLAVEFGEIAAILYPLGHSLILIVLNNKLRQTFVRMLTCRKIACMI
The data set is described as follows: Antagonist activity at recombinant human TAS2R8 stably expressed in cells co-expressing Galpha16gust44 assessed as inhibition of andrographolide-induced intracellular calcium level measured for 100 secs by fluo-4 dye based FLIPR assay. Format: functional, cell-based. In short, it runs like this: (§1)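 Recombinant cells stably expressing G16t44 chimera and TAS2R8 (clones isolated by limiting dilution), plated 24 h before assay; loaded with fluo-4 in PBS 60 min, washed, rested 15 min in dark at RT. Andrographolide agonist at its EC80, premixed with antagonist and added together; final DMSO 0.5%. Baseline read 10 s, then fluorescence followed 100 s on FLIPR.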
For orientation: Calcium flux is commonly read through the fluorescence of an indicator in the cells.

Data set [2] can be described thus: Ratio of solubility of the compound in pH 7.1 buffer measured after 24 hrs to IC50 for antagonist activity at recombinant human TAS2R8 expressed in cells co-expressing Galpha16gust44 assessed as inhibition of andrographolide-induced intracellular calcium level. Format: cell-based.
The nature of data set [3]: Solubility of the compound in pH 7.1 buffer measured after 24 hrs. Format: physicochemical.
A short description of data set [4]: Stability of the compound in pH 2.8 buffer assessed as parent compound remaining measured after 24 hrs at 100 degC. The note with it: read-out: Stability. In kind it is physicochemical.
Data set [5] can be described thus: Stability of the compound in pH 7.1 buffer assessed as parent compound remaining measured after 24 hrs at 100 degC. Format: physicochemical. The note with it: read-out: Stability.
Data set [6] concerns the target T2, Taste receptor type 2 member 8 (Homo sapiens) (UniProt Q9NYW2).
T2 sequence (whole entry): T1 sequence (Q9NYW2 whole entry)
As to the kind of experiment: Antagonist activity at recombinant human TAS2R8 stably expressed in cells co-expressing Galpha16gust44 assessed as inhibition of andrographolide-induced intracellular calcium level at 10 uM measured for 100 secs by fluo-4 dye based FLIPR assay relative to control. Format: functional, cell-based. In short, it runs like this:
as §1

Data set [7] is described as follows: Drug metabolism in pH <6.5 buffer assessed as S6821 formation measured under room temperature.

Values after ≈ are worked out from the molar mass of the structure shown.

As usually defined, the IC50 is the concentration at which inhibition is half-maximal. Consider `Cc1noc(C)c1Cn1cc(NS(=O)(=O)c2ccccc2)cn1`, for which the IC50 in data set [1] came to 4000 nM.
For orientation: solubility means how much of the substance goes into solution per volume. Read a low solubility as little dissolved substance. In the case of `COc1ccccc1CN1CC(=O)N(c2cnn(Cc3c(C)noc3C)c2)C1=O`, in data set [2], the Ratio worked out at 267. Moreover, in data set [1], the IC50 came out at 100 nM. Also, the concentration in solution in data set [3] (solubility at 24 h) was 16 µM (≈ 6.33 µg/mL).
Consider `Cc1noc(C)c1Cn1cc(NC(=O)c2ccc3[nH]ccc3c2)cn1`, for which, in data set [1], the IC50 amounted to 300 nM.
Regarding `COc1ccc(OC)c(C(=O)Nc2cnn(Cc3c(C)noc3C)c2)c1`, the IC50 in data set [1] was found to be 300 nM.
On the same count and under the same terms, under `COc1ccccc1C(=O)Nc1cnn(Cc2c(C)noc2C)c1` stands 1900 nM.
As for `Cc1noc(C)c1Cn1cc(NC(=O)Cc2ccccc2)cn1`, in data set [1], the IC50 stood at 800 nM.
Still for that read-out and setting: in the case of `Cc1noc(C)c1Cn1cc(NC(=O)CCc2ccccc2)cn1` it was 400 nM; in that of `Cc1noc(C)c1Cn1cc(NC(=O)Nc2ccccc2)cn1`, 2000 nM.
On to `Cc1noc(C)c1Cn1cc(N2Cc3ccccc3C2=O)cn1`, for which the IC50 in data set [1] turned out to be 9000 nM.
Same read-out and setting: in the case of `Cc1noc(C)c1Cn1cc(N2C(=O)CN(Cc3ccc(O)cc3)C2=O)cn1` it was 40 nM; in that of `COc1ncccc1C(=O)Nc1cnn(Cc2c(C)noc2C)c1`, 1100 nM; in that of `COc1ccc(C(=O)Nc2cnn(Cc3c(C)noc3C)c2)cc1`, 700 nM.
As to `Cc1noc(C)c1Cn1cc(N2C(=O)CN(Cc3ccccc3F)C2=O)cn1`, the Ratio in data set [2] came out at 600. Also, the IC50 in data set [1] is 100 nM. The compound further had a solubility at 24 h in data set [3] of 51 µM (≈ 19.6 µg/mL).
Regarding `Cc1noc(C)c1Cn1cc(NC(=O)c2ccccc2O)cn1`, the concentration for half-maximal inhibition (IC50) in data set [1] is 1000 nM.
Take `Cc1noc(C)c1Cn1cc(N2C(=O)CN(Cc3cccc(C(=O)O)c3)C2=O)cn1`: in data set [1], the IC50 is 2000 nM.
In the case of `Cc1noc(C)c1Cn1cc(NC(=O)c2ccccc2)cn1`, the IC50 in data set [1] fell in the range of 1700 to 2000 nM.
In the case of `Cc1noc(C)c1Cn1cc(N2C(=O)[C@@H](C)N(Cc3cccc(O)c3)C2=O)cn1`, the Ratio in data set [2] stood at 3390. In addition, the values for the remaining at 24 h in data set [4] and in data set [5] were greater than 99% and 92%, respectively. The amount in solution in data set [3] (solubility at 24 h) came to 61 µM (≈ 24.1 µg/mL).
As to `COC(=O)c1cccc(CN2CC(=O)N(c3cnn(Cc4c(C)noc4C)c3)C2=O)c1`, the IC50 in data set [1] came to 100 nM.
For `Cc1noc(C)c1Cn1cc(NC(=O)NCc2ccccc2)cn1`, the IC50 in data set [1] came to 1000 nM.
With `CNC(=O)c1cccc(CN2CC(=O)N(c3cnn(Cc4c(C)noc4C)c3)C2=O)c1`, the half-maximal inhibitory concentration (IC50) in data set [1] was found to be 100 nM.
For the compound `Cc1noc(C)c1Cn1cc(NC(=O)c2cccc(O)c2)cn1`, the IC50 in data set [1] came out at 400 nM.
For `COc1ccc(C(=O)Nc2cnn(Cc3c(C)noc3C)c2)cc1OC`, the IC50 in data set [1] was 1000 nM.
On to `Cc1noc(C)c1Cn1cc(N2C(=O)[C@H](CO)N(Cc3cccc(O)c3)C2=O)cn1`, for which the Ratio in data set [2] was found to be 57600. The remaining at 24 h in data set [4] turned out to be 53%; in data set [5], 2%. The compound also returned a solubility at 24 h in data set [3] of 2480 µM (≈ 1020 µg/mL).
Take `Cc1noc(C)c1Cn1cc(N2C(=O)C(=O)N(Cc3ccccc3)C2=O)cn1`: the IC50 in data set [1] is 2000 nM.
On to `Cc1noc(C)c1Cn1cc(NC(=O)c2ccc3ocnc3c2)cn1`, for which the half-maximal inhibitory concentration (IC50) in data set [1] is 3000 nM.
Take `COc1cccc(C(=O)Nc2cnn(Cc3c(C)noc3C)c2)c1`: in data set [1], the IC50 stood at 700 nM.
In the case of `Cc1noc(C)c1Cn1cc(N2C(=O)[C@H](C)N(Cc3cccc(O)c3)C2=O)cn1`, in data set [2], the Ratio came to 3750. For the same compound, the remaining at 24 h is greater than 99% in data set [4] and 92% in data set [5]. In data set [3], the solubility at 24 h worked out at 60 µM (≈ 23.7 µg/mL).
On to `Cc1noc(C)c1Cn1cc(NC(=O)CCCc2ccccc2)cn1`, for which the IC50 in data set [1] came out at 800 nM.
As for `Cc1noc(C)c1Cn1cc(N2C(=O)N(Cc3cccc(O)c3)C3(CCC3)C2=O)cn1`, the Ratio in data set [2] came to 77. In addition, the results for the remaining at 24 h in data set [4] and in data set [5] were 97% and 98%, respectively. Further, the IC50 in data set [1] worked out at 40 nM. This compound registered a solubility at 24 h in data set [3] of 3 µM (≈ 1.26 µg/mL).
Consider `COc1cncc(C(=O)Nc2cnn(Cc3c(C)noc3C)c2)c1`, for which the IC50 in data set [1] turned out to be 800 nM.
For the compound `Cc1noc(C)c1Cn1cc(N2C(=O)CN(Cc3ccccc3)C2=O)cn1`, the values for the remaining at 24 h in data set [4] and in data set [5] were greater than 99% and 60%, respectively. Also, in data set [1], the IC50 was 200 nM. For the same compound, the solubility at 24 h in data set [3] amounted to 70 µM (≈ 25.6 µg/mL).
In the case of `Cc1noc(C)c1Cn1cc(N2C(=O)N(Cc3cccc(O)c3)C3(CC3)C2=O)cn1`, the Ratio in data set [2] is 1550. The values for the remaining at 24 h in data set [4] and in data set [5] were greater than 99% and 96%, respectively. This compound also returned a solubility at 24 h in data set [3] of 31 µM (≈ 12.6 µg/mL).
Consider `Cc1cc(CN2CC(=O)N(c3cnn(Cc4c(C)noc4C)c3)C2=O)n(C)n1`, for which the IC50 in data set [1] was 200 nM.
Still for that read-out and setting: under `Cc1noc(C)c1Cn1cc(NC(=O)c2ccc(O)cc2)cn1` stands 500 nM.
`Cc1noc(C)c1Cn1cc(N2C(=O)N(Cc3cccc(O)c3)C(C)(CO)C2=O)cn1` (stereo not drawn): in data set [2], the Ratio was found to be 2660. Further, the values for the remaining at 24 h in data set [4] and in data set [5] were greater than 99% and 43%, respectively. Moreover, the IC50 in data set [1] was found to be 100 nM. Besides, the concentration in solution in data set [3] (solubility at 24 h) was 356 µM (≈ 151 µg/mL).
With `Cc1noc(C)c1Cn1cc(N2C(=O)CNC2=O)cn1`, the IC50 in data set [1] stood at 900 nM.
Regarding `Cc1noc(C)c1Cn1cc(N2C(=O)c3ccccc3C2=O)cn1`, the remaining at 24 h in data set [4] came out at 3%; in data set [5], 5%. Also, in data set [1], the IC50 was 200 nM. For the same compound, the solubility at 24 h in data set [3] was determined as 12 µM (≈ 3.87 µg/mL).
`Cc1noc(C)c1Cn1cc(N2C(=O)CN(Cc3ccccn3)C2=O)cn1`: the IC50 in data set [1] was determined as 1000 nM.
In general, inhibition refers to how much of the control response was suppressed. Regarding `CCSc1ncccc1C(=O)Nc1cnn(Cc2c(C)noc2C)c1`, the inhibition in data set [6] amounted to 50%. The IC50 in data set [1] is 2300 nM.
For `Cc1noc(C)c1Cn1cc(N2C(=O)CN(Cc3ccccc3O)C2=O)cn1`, the IC50 in data set [1] was 100 nM.
For `Cc1noc(C)c1Cn1cc(N2CCN(Cc3ccccc3)C2=O)cn1`, the IC50 in data set [1] was found to be 1000 nM.
As to `Cc1noc(C)c1Cn1cc(N2C(=O)CN(CC3CCCCC3)C2=O)cn1`, the IC50 in data set [1] was 300 nM.
`Cc1noc(C)c1CN1CC(=O)N(c2cnn(Cc3c(C)noc3C)c2)C1=O`: the IC50 in data set [1] worked out at 400 nM.
As for `Cc1noc(C)c1Cn1cc(NC(=O)N(CC(=O)O)Cc2cccc(O)c2)cn1`, in data set [7], the Drug metabolism result is recorded as “Metabolite detected”.
On to `Cc1noc(C)c1Cn1cc(N2C(=O)CN(CC3CCCO3)C2=O)cn1` (stereo not drawn), for which the IC50 in data set [1] worked out at 1000 nM.
As to `COc1cccc(C(=O)Nc2cnn(Cc3c(C)noc3C)c2)n1`, the concentration for half-maximal inhibition (IC50) in data set [1] amounted to 700 nM.
Regarding `Cc1noc(C)c1Cn1cc(NC(=O)c2ccccn2)cn1`, the IC50 in data set [1] came out at 2300 nM.
